Assay results reported in PubChem BioAssay.
Unmarked numbers belong to inactive results. Inconclusive results are not listed. Calls of active or inactive are those of the source.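 How the source made its calls, unless noted: active means RAM network inhibition above 8.4% in each of two replicates, 3 SD over the compound average; inconclusive means above 8.4% inhibition in only one replicate; inactive means 8.4% inhibition or less in each replicate.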

How the values were obtained:
[1] = OD615 S. cerevisiae growth inhibition, permissive medium, pilot counter-assay, permissive growth control for S. cerevisiae lifespan shortening project (AID 705;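 active means growth inhibition above 25% in both replicates, a cutoff set 3 SD above the mean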); settings: OD615, 24 h, at 10 µM, active compounds read high
Method in brief: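 Timing: 24 h exposure, 30 °C / Material: Saccharomyces cerevisiae strain carrying genetically modified DeaD replicative-lifespan system / Signal: OD at 615 nm / Compound: 10 µM single dose, 0.25% DMSO / Medium: SC raffinose/galactose permissive medium / Evaluation: reduction in yeast growth (OD615)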

[2] = Restrictive medium S. cerevisiae growth inhibition, OD615, pilot screen of yeast lifespan reduction project, restrictive growth control (AID 706;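 active means growth inhibition above a set limit, 3 SD over mean compound inhibition, in both replicates, cut at about 43% in these data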;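 further: modified DeaD lifespan yeast strain shifted to restrictive glucose medium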); settings: OD615, 48 h, at 10 µM, active compounds read high
Method in brief: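 System: Engineered S. cerevisiae DeaD strain | Detection: OD615 | Buffer or medium: CSMM-D glucose medium | Doses: 10 µM compound, 0.25% DMSO | Timing: 4 h pre-growth plus 48 h compound exposure, 30 °C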

[3] = viability gain of MRP-1-high H69AR cells under doxorubicin, pilot screen, MRP-1 activator project, CellTiter-Glo, duplicate (AID 807;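 active means viability increase at or above a cutoff of the median across tested compounds plus 3 SD, cut at about 8.5% in these data, passing the limit was not always enough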;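 further: compound pretreatment 18-22 h then 72 h combined with doxorubicin; 0% = doxorubicin alone and 100% = vehicle without doxorubicin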); settings: H69AR viability with doxorubicin, CellTiter-Glo luminescence; at 10 µM; active compounds read high
[4] = growth suppression of beta-catenin knockout HCT116, pilot screen, human colon tumor cells (AID 823;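 active means cell viability at or below a set limit in both duplicate runs, the limit being the all-compound median minus 4 SD, cut at about 23% in these data, passing the limit was not always enough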;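 further: 0% = wells killed by 20 µM Hyamine and 100% = untreated DMSO cell wells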); settings: CellTiter-Glo, 60 h, at 10 µM, active compounds read low
[5] = growth suppression of PTEN-deleted HCT116, pilot screen, cell-based, HCT116 clonal line, CellTiter-Glo (AID 824;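 active means viability at or below 27.92% in each of two runs, the all-compound median minus 4 SD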;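 further: 0% = 20 µM Hyamine control and 100% = vehicle cell control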); settings: 60 h, at 10 µM, active compounds read low
[6] = inhibitors of the yeast RAM network, pilot screen, dse1pr::URA3 reporter, 5-FOA selection (AID 869;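 active means inhibition over a set limit, the all-compound mean plus 3 SD, in both replicate runs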;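 further: 0% = DMSO wells with no growth and 100% = 10 µM 1-NA-PP1 with full growth; RAM network block rescues cells from 5-FOA so hits raise OD615 growth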); settings: S. cerevisiae dse1pr::URA3 5-FOA growth, OD615, 2 d; at 10 µM; active compounds read high; strain carries analog-sensitive mutant Cbk1 kinase
[7] = RAM signaling pathway blockade in yeast – S. cerevisiae, Pdr1DBD-CYC8 efflux-inhibited sensitized strain, primary screen (AID 1298);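 further: 0% = DMSO untreated cells without growth and 100% = 10 µM 1-NA-PP1 full growth; higher means more yeast growth rescued from 5-FOA killing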; settings: S. cerevisiae cbk1-as DSE1-URA3 strain, 5-FOA growth OD615, 2 d; at 50 µM; active compounds read high

C=CCSc1nc2c(cnn2-c2ccc(C)c(C)c2)c(=O)[nH]1
growth inhibition [1]: -6.23% | growth inhibition [2]: -5.07% | viability increase [3]: -1.43% | viability [4]: 93.3% | viability [5]: 93.1% | inhibition [6]: 4.19% | RAM network inhibition [7]: 0.11%

O=C(Oc1ccc2c(=O)c(Cl)coc2c1)c1ccncc1
growth inhibition [1]: -0.185% | growth inhibition [2]: 7.12% | viability increase [3]: -4.3% | viability [4]: 90.4% | viability [5]: 99.2% | inhibition [6]: 0.015% | RAM network inhibition [7]: -0.99%

Cc1cc(NS(=O)(=O)c2ccc(NC(=O)CCCC(=O)O)cc2)nc(C)n1
growth inhibition [1]: -5.33% | growth inhibition [2]: -3.05% | viability increase [3]: -1.07% | viability [4]: 102% | viability [5]: 92.2% | inhibition [6]: -0.135% | RAM network inhibition [7]: 3.87%

CCCCCn1c(CNC(=O)CC)nc2ccccc21
growth inhibition [1]: -6.04% | growth inhibition [2]: -11.1% | viability increase [3]: 0.02% | viability [4]: 97.5% | viability [5]: 96.5% | inhibition [6]: 1.53% | RAM network inhibition [7]: 4.9%

CS(=O)(=O)N(Cc1ccc(C(=O)NCc2ccco2)cc1)c1ccccc1
growth inhibition [1]: -6.5% | growth inhibition [2]: -0.32% | viability increase [3]: -3.9% | viability [4]: 94% | viability [5]: 100% | inhibition [6]: -0.1% | RAM network inhibition [7]: 4.76%

CNC(=O)CN1C(=O)CSc2ncccc21
growth inhibition [1]: 10.1% | growth inhibition [2]: 2.23% | viability increase [3]: -0.85% | viability [4]: 101% | viability [5]: 92.2% | inhibition [6]: 1.78% | RAM network inhibition [7]: -1.94%

CC1CCCCN1CCn1cnc2c([nH]c3ccccc32)c1=O (centres undefined)
growth inhibition [1]: -2.21% | growth inhibition [2]: 5.29% | viability increase [3]: -4.17% | viability [4]: 88.1% | viability [5]: 87.4% | inhibition [6]: -0.135% | RAM network inhibition [7]: 4.11%

Cc1nccn1-c1c2c(c(C#N)c3nc4ccccc4n13)CCC2
growth inhibition [1]: -8.38% | growth inhibition [2]: -2.89% | viability increase [3]: -2.34% | viability [4]: 97.3% | viability [5]: 93.1% | inhibition [6]: 2.08% | RAM network inhibition [7]: 2.4%

CCOc1ccccc1N1CCN(C(=O)c2cc(C)oc2C)CC1
growth inhibition [1]: -10.5% | growth inhibition [2]: -5.64% | viability increase [3]: -3.37% | viability [4]: 89.2% | viability [5]: 93.9% | inhibition [6]: 0.04% | RAM network inhibition [7]: 0.7%

O=C(NCCCN1CCOCC1)NC12CC3CC(CC(C3)C1)C2
growth inhibition [1]: -1.84% | growth inhibition [2]: 2.31% | viability increase [3]: -0.98% | viability [4]: 104% | viability [5]: 105% | inhibition [6]: 0.625% | RAM network inhibition [7]: 0.01%

CC(=O)N(CCCc1ccc(C(C)(C)C)cc1)CCCN(C)C
growth inhibition [1]: -2.64% | growth inhibition [2]: -12.6% | viability increase [3]: -5.16% | viability [4]: 70.6% | viability [5]: 76.2% | inhibition [6]: 0.59% | RAM network inhibition [7]: 1.48%

O=C1NCCCC1C(=O)NCCN1C(=O)CCC1=O (centres undefined)
growth inhibition [1]: -14.3% | growth inhibition [2]: -7.9% | viability increase [3]: 0.1% | viability [4]: 96.7% | viability [5]: 96% | inhibition [6]: 1.04% | RAM network inhibition [7]: 3.29%

CCNc1cc2oc(=O)c(CN3CCOCC3)c(C)c2cc1C
growth inhibition [1]: 4.16% | growth inhibition [2]: 6.97% | viability increase [3]: -1.46% | viability [4]: 91% | viability [5]: 94.5% | inhibition [6]: 2.04% | RAM network inhibition [7]: 0.2%

COc1ccc(N(CC(=O)NCc2ccccc2OC)S(=O)(=O)c2c(C)nn(C)c2C)cc1
growth inhibition [1]: -12.2% | growth inhibition [2]: -16.1% | viability increase [3]: -3.37% | viability [4]: 99.6% | viability [5]: 95.6% | inhibition [6]: 0.135% | RAM network inhibition [7]: 2.29%

Cc1nc2ccccc2c2oc(C(=O)N3CCc4ccccc43)cc12
growth inhibition [1]: -11.5% | growth inhibition [2]: -16.6% | viability increase [3]: -0.71% | viability [4]: 95.5% | viability [5]: 89.1% | inhibition [6]: 0.625% | RAM network inhibition [7]: -0.73%

Cn1ccnc1SCC(=O)Nc1cccc(C(F)(F)F)c1
growth inhibition [1]: 0.76% | growth inhibition [2]: 10.5% | viability increase [3]: -4.88% | viability [4]: 96.4% | viability [5]: 96.8% | inhibition [6]: 0.71% | RAM network inhibition [7]: 4.72%

Cc1ccccc1-n1c(=O)cc(N2CCCCCC2)[nH]c1=O
growth inhibition [1]: -4.08% | growth inhibition [2]: -0.93% | viability increase [3]: -2.23% | viability [4]: 99.9% | viability [5]: 98.1% | inhibition [6]: 2.07% | RAM network inhibition [7]: 6.58%

Nc1nc2n(n1)C(c1ccccc1Cl)CC(c1ccc(F)cc1)N2 (centres undefined)
growth inhibition [1]: 0.695% | growth inhibition [2]: 2.18% | viability increase [3]: -0.54% | viability [4]: 91.6% | viability [5]: 88.8% | inhibition [6]: 2.58% | RAM network inhibition [7]: 0.48%

Cn1c(=O)oc2cc(S(=O)(=O)N3CCC(C(=O)NCc4cccs4)CC3)ccc21
growth inhibition [1]: -3.54% | growth inhibition [2]: 4.04% | viability increase [3]: -0.3% | viability [4]: 95.1% | viability [5]: 90.2% | inhibition [6]: 0.335% | RAM network inhibition [7]: 1.5%

COc1cccc(-c2nnc3n2N=C(C(C)(C)C)CS3)c1
growth inhibition [1]: -5.97% | growth inhibition [2]: -16.3% | viability increase [3]: -4.18% | viability [4]: 5.81% (active) | viability [5]: 5.52% (active) | inhibition [6]: 0.79% | RAM network inhibition [7]: 2.49%

O=C(Nc1nc(-c2ccccn2)cs1)C1COc2ccccc2O1 (centres undefined)
growth inhibition [1]: 84.5% (active) | growth inhibition [2]: 96.9% (active) | viability increase [3]: -0.68% | viability [4]: 10.3% (active) | viability [5]: 11.5% (active) | inhibition [6]: 0.255% | RAM network inhibition [7]: -2.19%

CCOC(=O)CCc1n[nH]c(=O)[nH]c1=O
growth inhibition [1]: -3.33% | growth inhibition [2]: 5.9% | viability increase [3]: -0.23% | viability [4]: 102% | viability [5]: 104% | inhibition [6]: 1.46% | RAM network inhibition [7]: 0%

CCN(CC)CCN1C(=O)c2ccccc2NC1c1cccc(F)c1 (centres undefined)
growth inhibition [1]: -8.46% | growth inhibition [2]: 1.83% | viability increase [3]: -2.21% | viability [4]: 84.4% | viability [5]: 91.4% | inhibition [6]: 0.75% | RAM network inhibition [7]: 8.87%

CCN(CCNC(=O)CCCn1nc(C)n2c(cc3sccc32)c1=O)c1ccccc1
growth inhibition [1]: -7.8% | growth inhibition [2]: -4.82% | viability increase [3]: 1.17% | viability [4]: 97.2% | viability [5]: 93% | inhibition [6]: -0.2% | RAM network inhibition [7]: 6.63%

COc1ccc(CCNC(=O)c2cnccn2)cc1
growth inhibition [1]: -10.1% | growth inhibition [2]: -2.55% | viability increase [3]: 0.3% | viability [4]: 102% | viability [5]: 87.2% | inhibition [6]: 3.53% | RAM network inhibition [7]: 2.5%

COc1ccc(C2C=C(c3ccc(C)c(C)c3)Nc3ncnn32)c(OC)c1OC (centres undefined)
growth inhibition [1]: -5.12% | growth inhibition [2]: 11.7% | viability increase [3]: -4.29% | viability [4]: 40.4% | viability [5]: 34.3% | inhibition [6]: 0.775% | RAM network inhibition [7]: -1.46%

O=C(NCc1nc2ccccc2[nH]1)c1cccs1
growth inhibition [1]: -13.9% | growth inhibition [2]: -1.7% | viability increase [3]: 0.55% | viability [4]: 105% | viability [5]: 103% | inhibition [6]: 2.04% | RAM network inhibition [7]: 5.75%

COc1ccc(OC)c(N(CC(=O)NCCSc2ccccc2)S(C)(=O)=O)c1
growth inhibition [1]: -4.86% | growth inhibition [2]: -9.71% | viability increase [3]: -3.1% | viability [4]: 96.9% | viability [5]: 95.5% | inhibition [6]: 0.23% | RAM network inhibition [7]: 4.35%

CCOC(=O)c1cc(-c2ccc(C)o2)nn1CCC#N
growth inhibition [1]: -6.98% | growth inhibition [2]: 4.24% | viability increase [3]: 0.21% | viability [4]: 101% | viability [5]: 102% | inhibition [6]: 0.86% | RAM network inhibition [7]: 3.69%

Cc1ccccc1C(=O)Nc1ccccc1
growth inhibition [1]: -0.285% | growth inhibition [2]: -2.05% | viability increase [3]: -0.99% | viability [4]: 96.1% | viability [5]: 85.4% | inhibition [6]: 0.28% | RAM network inhibition [7]: 0.56%

CCCCn1c(C(C)NC(=O)COC)nc2ccccc21 (centres undefined)
growth inhibition [1]: -3.38% | growth inhibition [2]: 1.68% | viability increase [3]: -0.01% | viability [4]: 91.4% | viability [5]: 101% | inhibition [6]: 1.94% | RAM network inhibition [7]: 0.2%

COc1ccc(OC)c(NC(=O)c2cnc3n(c2=O)CCS3)c1
growth inhibition [1]: -1.9% | growth inhibition [2]: -0.45% | viability increase [3]: -1.5% | viability [4]: 100% | viability [5]: 95.9% | inhibition [6]: 2.48% | RAM network inhibition [7]: 7.21%

O=C1C2C3C=CC(C3)C2C(=O)N1c1ccccc1 (centres undefined)
growth inhibition [1]: -0.875% | growth inhibition [2]: 4.47% | viability increase [3]: 0.71% | viability [4]: 100% | viability [5]: 98.7% | inhibition [6]: 1.81% | RAM network inhibition [7]: 1.49%

Cc1ccc(C)c(-n2c(Cc3cc(=O)[nH]c(=O)[nH]3)nnc2SC(C)C)c1
growth inhibition [1]: 0.205% | growth inhibition [2]: 11.1% | viability increase [3]: -3.19% | viability [4]: 97.7% | viability [5]: 89.9% | inhibition [6]: 1.74% | RAM network inhibition [7]: 0.84%

Cc1ccccc1-c1ccc(Nc2ccc(C(=O)N3CCOCC3)cc2)nn1
growth inhibition [1]: 1.06% | growth inhibition [2]: -5.71% | viability increase [3]: -2.49% | viability [4]: 98.4% | viability [5]: 97.2% | inhibition [6]: 1.39% | RAM network inhibition [7]: -0.83%

Cc1ccc(S(=O)(=O)/N=C(\CN2CCCCC2)N2CCOCC2)cc1
growth inhibition [1]: -11.4% | growth inhibition [2]: -13.2% | viability increase [3]: -1.32% | viability [4]: 101% | viability [5]: 95% | inhibition [6]: 0.44% | RAM network inhibition [7]: 4.62%

NC(=O)CSc1nnc(Cn2c(=O)sc3ccccc32)n1-c1ccccc1
growth inhibition [1]: -6.81% | growth inhibition [2]: -0.84% | viability increase [3]: -0.83% | viability [4]: 98.5% | viability [5]: 96.8% | inhibition [6]: 2.02% | RAM network inhibition [7]: 2.47%
